Measured values as given in ChEMBL document CHEMBL1126947, “Synthesis and evaluation of 1-acyl-1,2-bis(methylsulfonyl)-2-(2- chloroethyl)hydrazines as antineoplastic agents” (J Med Chem, 1993).

How the values were obtained:
[1] = Initial rate of decomposition (1 mM) in 1 mM potassium phosphate buffer; assay type: ADME; settings: 1000 µM
Method in brief: (§1)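 Decomposition was followed at 37 °C, pH 7.4, by phenol red (20 mg/L) acidification at 560 nm in 1 mM potassium phosphate. Drug was at 1 mM final, added from a DMSO stock. Rates were calculated as 3 H⁺ per mol for acyl compounds, calibrated with HCl standards. The relative rate is the acyl compound rate divided by the reference tris(sulfonyl) rate.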

[2] = Rate of decomposition in presence of CD-1 mouse serum; assay type: ADME
Method in brief: (§2)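 Hydrolysis was followed by phenol red acidification (560 nm) at pH 7.4, 37 °C, in weak phosphate buffer containing 2% CD-1 mouse serum. Serum came from female CD-1 mice bled by cardiac puncture: blood from 3 mice was pooled, clotted 30 min at 37 °C, centrifuged, and kept on ice ≤6 h. HCl calibration was done in the serum mixture. The relative rate is the serum rate divided by the buffer rate.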

Mus musculus [3] = assay: Compound was tested for percent cures (60-day survivors) in mice at 20 mg/kg; assay type: functional
Method in brief: (§3)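 L1210 leukemia was passaged in donor CD2F1 mice. Each recipient mouse received 10⁵ cells. Drug was given ip in 100% DMSO once daily for 6 days, starting 24 h after implantation, at 5–20 mg/kg. Groups were 5–10 mice, with vehicle controls. %T/C = mean survival treated/control × 100, excluding cures. Cures = 60-day survivors. Body-weight change during therapy was taken as toxicity.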

Mus musculus [4] = assay: Average survival time of treated/control mice X 100 was determined at 20 mg/kg; assay type: functional; method in brief: as §3
[5] = Rate of decomposition in presence of 10 mM glutathione (GSH); assay type: ADME
Method in brief: (§4)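 Phenol red acidification (560 nm) was run in 1 mM potassium phosphate, pH 7.4, 37 °C, with 10 mM GSH added and 1 mM drug. Rates assumed 2 H⁺ released per mol during GSH-initiated decomposition. HCl calibration was done in the GSH-containing mixture. The relative rate is the GSH rate divided by the buffer-alone rate.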

L1210 [6] = assay: Average percent change in body weight against L1210 leukemia in mice at 20 mg/kg; assay type: functional, Mus musculus
Method in brief: (§5)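 L1210 leukemia, 10⁵ cells ip per recipient mouse (cells from ip passage in CD₂F₁ donors plus culture). Drug ip in 100% DMSO, ≤0.025 mL, once daily ×6 starting 24 h after implantation; groups of 5 mice (5–10 per group per footnote). Toxicity read-out: average percent change in body weight from onset to termination of therapy; vehicle-treated tumor-bearing controls included.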

Mus musculus [7] = assay: Compound was tested for percent cures (60-day survivors) in mice at 10 mg/kg; assay type: functional; method in brief: as §3
[8] = Relative rate of decomposition is the rate of decomposition in the presence of 2% serum/rate of hydrolysis in buffer alone.; assay type: ADME; method in brief: as §2
[9] = Relative rate of decomposition is the rate of decomposition in the presence of 10 mMGSH/rate of decomposition in buffer alone; assay type: ADME; method in brief: as §4
[10] = Relative rate of decomposition is the rate of decomposition of acyl compound to that of rate of decomposition of compound; assay type: ADME; method in brief: as §1
L1210 [11] = assay: Average percent change in body weight against L1210 leukemia in mice at 10 mg/kg; assay type: functional, Mus musculus; method in brief: as §5
L1210 [12] = assay: Average percent change in body weight against L1210 leukemia in mice at 60 mg/kg; assay type: functional, Mus musculus
Mus musculus [13] = assay: Compound was tested for percent cures (60-day survivors) in mice at 60 mg/kg; assay type: functional
M5076 [14] = assay: Optimal Antitumor Effect was expressed as % T/C against M5076, sc leukemia in mice (i.v.) 36 mg/kg; assay type: functional, Mus musculus; settings: route intravenous
Method in brief: (§6)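 Second M5076 sc experiment in C57BL/6 mice: drug iv in 100% DMSO, fixed 10 μL, every other day ×5 from day 1; eight mice/group. Outputs: %T/C (median survival ratio) and T − C growth delay to 1 g tumor, treated minus control.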

M109 [15] = assay: Optimal Antitumor Effect was expressed as % T/C against M109, sc leukemia in mice (i.v.) 30 mg/kg; assay type: functional, Mus musculus; settings: route intravenous
Method in brief: (§7)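 M109 lung carcinoma implanted sc (fragments passaged in Balb/c mice); drug iv in 10% DMSO in saline, 0.01 mL/g, every third day ×4 starting day 1. Eight mice/group, ≥3 dose levels. Read-outs: %T/C from median survival, and T − C = difference in median days for treated vs untreated tumors to reach 1 g (1 mm³ = 1 mg).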

Mus musculus [16] = assay: Average survival time of treated/control mice X 100 was determined at 7.5 mg/kg; assay type: functional; method in brief: as §3
P388 = assay: Optimal Antitumor Effect was expressed as cures/total against P388, ip, leukemia in mice (i.p.) 200 mg/kg; 3/6; assay type: functional, Mus musculus; settings: route intraperitoneal
M109 [17] = assay: Optimal Antitumor Effect was expressed as T-C against M109, sc leukemia in mice (i.v.) 48 mg/kg; assay type: functional, Mus musculus; settings: route intravenous
M5076 [18] = assay: Optimal Antitumor Effect was expressed as T-C against M5076, sc leukemia in mice (i.v.) 40 mg/kg; assay type: functional, Mus musculus; settings: route intravenous
Method in brief: (§8)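 M5076 reticulum cell sarcoma sc in C57BL/6 mice (fragment passage); drug iv in 10% DMSO in saline, 0.01 mL/g, every other day ×5 from day 1; eight mice/group. %T/C from median survival ratio; T − C = difference in median days for treated vs untreated tumors to reach 1 g.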

M5076 [19] = assay: Optimal Antitumor Effect was expressed as % T-C against M5076, sc leukemia in mice (i.v.) 36 mg/kg; assay type: functional, Mus musculus; settings: route intravenous; method in brief: as §6
L1210 [20] = assay: Average percent change in body weight against L1210 leukemia in mice at 7.5 mg/kg; assay type: functional, Mus musculus; method in brief: as §5
M109 [21] = assay: Optimal Antitumor Effect was expressed as T-C against M109, sc leukemia in mice (i.v.) 60 mg/kg; assay type: functional, Mus musculus; settings: route intravenous; method in brief: as §7
M109 [22] = assay: Optimal Antitumor Effect was expressed as % T/C against M109, sc leukemia in mice (i.v.) 60 mg/kg; assay type: functional, Mus musculus; settings: route intravenous; method in brief: as §7
Mus musculus [23] = assay: Compound was tested for percent cures (60-day survivors) in mice at 7.5 mg/kg; assay type: functional; method in brief: as §3
M109 [24] = assay: Optimal Antitumor Effect was expressed as T-C against M109, sc leukemia in mice (i.v.) 30 mg/kg; assay type: functional, Mus musculus; settings: route intravenous; method in brief: as §7
M109 [25] = assay: Optimal Antitumor Effect was expressed as % T/C against M109, ip leukemia in mice (i.p.) 60 mg/kg; assay type: functional, Mus musculus; settings: route intraperitoneal
Method in brief: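 M109 lung carcinoma ip in Balb/c-passaged line; drug ip every third day ×4 from day 1, as fine suspension in 10% DMSO in carboxymethylcellulose with Tween 80 (0.5 mL). Eight mice/group, ≥3 dose levels. %T/C = median survival treated/control ×100; deaths before day 10 counted as toxic.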

M109 [26] = assay: Optimal Antitumor Effect was expressed as % T/C against M109, sc leukemia in mice (i.v.) 32 mg/kg; assay type: functional, Mus musculus; settings: route intravenous
M5076 [27] = assay: Optimal Antitumor Effect was expressed as % T/C against M5076, sc leukemia in mice (i.v.) 20 mg/kg; assay type: functional, Mus musculus; settings: route intravenous; method in brief: as §8
B16 = assay: Optimal Antitumor Effect was expressed as T-C against B16 i.d. leukemia in mice (i.p.) 100 mg/kg; assay type: functional, Mus musculus; settings: route intraperitoneal
Mus musculus [28] = assay: Average survival time of treated/control mice X 100 was determined at 10 mg/kg; assay type: functional; method in brief: as §3

SMILES | Rate of decomposition [1] | Rate of decomposition [2] | Rate of decomposition [5] | Cures (Mus musculus [7]) [%] | Relative rate of decomposition [8] | Relative rate of decomposition [9] | Relative rate of decomposition [10] | Body weight (L1210 [11]) [%] | also measured
CC(C)(C)C(=O)N(N(CCCl)S(C)(=O)=O)S(C)(=O)=O | <= 0.1 (nM of drug) min-1 ml-1 | 0.78 (nM of drug) min-1 ml-1 | 11 (nM of drug) min-1 ml-1 |  |  |  |  |  | Cures (Mus musculus [3]): 60%; T/C (Mus musculus [4]): 302%; Body weight (L1210 [6]): 0%
COCC(=O)N(N(CCCl)S(C)(=O)=O)S(C)(=O)=O | 2.9 (nM of drug) min-1 ml-1 | 8.57 (nM of drug) min-1 ml-1 | 147 (nM of drug) min-1 ml-1 | 100 | 3 | 50.6 | 0.3 | -8.4 | 
CS(=O)(=O)N(CCCl)N(S(C)(=O)=O)S(C)(=O)=O | 9.58 (nM of drug) min-1 ml-1 |  |  |  |  |  | 1 |  | Body weight (L1210 [12]): -7.2%; Cures (Mus musculus [13]): 100%
CC(=O)N(N(CCCl)S(C)(=O)=O)S(C)(=O)=O | 0.24 (nM of drug) min-1 ml-1 | 0.89 (nM of drug) min-1 ml-1 | 14.5 (nM of drug) min-1 ml-1 |  | 3.7 | 60.3 | 0.03 (nM of drug) min-1 ml-1 |  | T/C (M5076 [14]): 122%; T/C (M109 [15]): 128%; T/C (Mus musculus [16]): 341%; Cures/total (P388): 3; T-C (M109 [17]): 14.5 days; T-C (M5076 [18]): 18.3 days; T-C (M5076 [19]): 20.8 days; Body weight (L1210 [20]): 1%; T-C (M109 [21]): 3 days; T/C (M109 [22]): 133%; Cures (Mus musculus [23]): 80%; T-C (M109 [24]): 10.5 days; T/C (M109 [25]): 231%; T/C (M109 [26]): 136%; T/C (M5076 [27]): 156%; T-C (B16): 12 days
CS(=O)(=O)N(CCCl)N(C(=O)c1ccccc1)S(C)(=O)=O | 1.02 (nM of drug) min-1 ml-1 | 7.86 (nM of drug) min-1 ml-1 | 227 (nM of drug) min-1 ml-1 |  | 7.7 | 223 | 0.11 |  | Cures (Mus musculus [3]): 20%; T/C (Mus musculus [4]): 160%; Body weight (L1210 [6]): -7.7%
CCCC(=O)N(N(CCCl)S(C)(=O)=O)S(C)(=O)=O | <= 0.1 (nM of drug) min-1 ml-1 | 0.34 (nM of drug) min-1 ml-1 | 10.3 (nM of drug) min-1 ml-1 | 20 |  |  |  | 0 | T/C (Mus musculus [28]): 207%
CCC(=O)N(N(CCCl)S(C)(=O)=O)S(C)(=O)=O | <= 0.1 (nM of drug) min-1 ml-1 | 0.45 (nM of drug) min-1 ml-1 | 12.8 (nM of drug) min-1 ml-1 | 90 |  |  |  | -6.4 | T/C (Mus musculus [28]): 217%
